Measurements as given in ChEMBL document CHEMBL3856214, “Lanostane Triterpenes Isolated from Antrodia heteromorpha and Their Inhibitory Effects on RANKL-Induced Osteoclastogenesis” (J Nat Prod, 2016).

Key:
BMDM [1] = test: (§1) Inhibition of RANKL-induced C57BL/6 mouse BMDM differentiation into osteoclasts after 4 days in presence of M-CSF by TRAP assay; format: functional
Outline: (§2)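 Bone marrow cells from femurs and tibiae of 6–8-week-old female C57BL/6 mice; after red-cell lysis, 3 days in α-MEM/10% FBS with penicillin-streptomycin and M-CSF (50 ng/mL); adherent cells kept as BMMs. BMMs (4 × 10^4/well) given M-CSF (50 ng/mL) plus RANKL (100 ng/mL) with vehicle or compound, 4 days. TRAP activity of culture supernatant with chromogenic substrate, OD 540 nm.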

[2] = as §1; format: functional; conditions: C57BL/6, BMDM, 96 h; outline: as §2
BMDM [3] = test: Inhibition of RANKL-induced C57BL/6 mouse BMDM differentiation into osteoclasts after 4 days in presence of M-CSF by TRAP staining-based light microscopy; format: functional
Outline: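 BMMs (6–8-week-old female C57BL/6 mouse femur/tibia marrow, 3 days with M-CSF 50 ng/mL) seeded at 4 × 10^4/well. Cultured 4 days with M-CSF (50 ng/mL), RANKL (100 ng/mL) and vehicle or compound. Fixed in 10% formalin for 5 min, then TRAP-stained by kit to show TRAP-positive multinucleated osteoclasts.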

Mus musculus = species: Mus musculus; test: Cytotoxicity against C57BL/6 mouse BMDM assessed as decrease in cell viability at IC50 after 4 days in presence of RANKL/M-CSF by XTT assay; format: toxicity; conditions: 96 h

Structure (SMILES)	inhibition (BMDM [1])	IC50 [2] [µM]	inhibition (BMDM [3])	Activity (Mus musculus)
CC1=C(C)[C@@]2(C[C@](C)(O)[C@H]3C[C@H](O)[C@@]4(C)C5=CC[C@H]6C(C)(C)[C@@H](O)C(=O)C[C@]6(C)C5=C[C@@H](O2)[C@]34C)OC1=O	Dose-dependent effect	4.5	Dose-dependent effect	Non-Toxic
C=C(CC[C@@H](C(=O)O)[C@H]1[C@H](O)C[C@@]2(C)C3=CC[C@H]4C(C)(C)C(=O)CC[C@]4(C)C3=CC[C@]12C)C(C)C [POLYPORENIC ACID B]	Dose-dependent effect	4.9	Dose-dependent effect	Non-Toxic
CC1=C(C)[C@@]2(C[C@](C)(O)[C@H]3C[C@H](O)[C@@]4(C)C5=CC[C@H]6C(C)(C)C(=O)[C@H](O)C[C@]6(C)C5=C[C@@H](O2)[C@]34C)OC1=O	Dose-dependent effect	7.4	Dose-dependent effect	Non-Toxic
